In ChEMBL document CHEMBL1153764, “A facile one-pot green synthesis and antibacterial activity of 2-amino-4H-pyrans and 2-amino-5-oxo-5,6,7,8-tetrahydro-4H-chromenes” (2009):
Converted amounts (≈) assume the structure as drawn.

Columns and labels:
Format in all cases: functional
Escherichia coli [1] = experiment: Antibacterial activity against Escherichia coli MTCC 41 at 128 ug/ml after 16 hrs by disc diffusion method; conditions: MTCC 41, 16 h, read-out: IZ
Method in brief: (§1)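 Disc diffusion zone-of-inhibition assay. The bacterial isolate was spread evenly over the surface of an agar plate. A filter disc loaded with a known amount of compound was placed on the surface, and the compound diffused into the surrounding agar. Plates were incubated 16 h until a bacterial lawn formed, and the zone of inhibition around the disc was then assessed.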

Pseudomonas putida [2] = experiment: Antibacterial activity against Pseudomonas putida MTCC 1072 at 64 ug/ml after 16 hrs by disc diffusion method; conditions: MTCC 1072, 16 h, read-out: IZ; method in brief: as §1
Staphylococcus aureus [3] = experiment: Antibacterial activity against Staphylococcus aureus MTCC 1144 at 128 ug/ml after 16 hrs by disc diffusion method; conditions: MTCC 1144, 16 h, read-out: IZ; method in brief: as §1
Pseudomonas putida [4] = experiment: Antibacterial activity against Pseudomonas putida MTCC 1072 at 128 ug/ml after 16 hrs by disc diffusion method; conditions: MTCC 1072, 16 h, read-out: IZ; method in brief: as §1
Staphylococcus aureus [5] = experiment: Antibacterial activity against Staphylococcus aureus MTCC 1144 after 12 to 16 hrs
Method in brief: (§2)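 Tube broth dilution MIC. Tubes were inoculated with the bacterial strain and incubated 12–16 h. Growth was scored visually: a turbid tube means growth, a clear tube means no growth. MIC is the lowest concentration with no growth.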

Escherichia coli [6] = experiment: Antibacterial activity against Escherichia coli MTCC 41 at 64 ug/ml after 16 hrs by disc diffusion method; conditions: MTCC 41, 16 h, read-out: IZ; method in brief: as §1
Staphylococcus aureus [7] = experiment: Antibacterial activity against Staphylococcus aureus MTCC 1144 at 64 ug/ml after 16 hrs by disc diffusion method; conditions: MTCC 1144, 16 h, read-out: IZ; method in brief: as §1
Pseudomonas putida [8] = experiment: Antibacterial activity against Pseudomonas putida MTCC 1072 after 12 to 16 hrs; method in brief: as §2
Escherichia coli [9] = experiment: Antibacterial activity against Escherichia coli MTCC 41 after 12 to 16 hrs; method in brief: as §2

Row | SMILES | zone of inhibition at 128 µg/mL (Escherichia coli [1]) | zone of inhibition at 64 µg/mL (Pseudomonas putida [2]) | zone of inhibition at 128 µg/mL (Staphylococcus aureus [3]) | zone of inhibition at 128 µg/mL (Pseudomonas putida [4]) | MIC (Staphylococcus aureus [5]) | zone of inhibition at 64 µg/mL (Escherichia coli [6]) | zone of inhibition at 64 µg/mL (Staphylococcus aureus [7]) | MIC (Pseudomonas putida [8]) | MIC (Escherichia coli [9])
1 | CCOC(=O)C1=C(C)OC(N)=C(C#N)C1c1ccc(C)cc1 (stereo unspecified) | < 1 mm | < 1 mm | < 1 mm | < 1 mm | > 128 µg/mL | < 1 mm | < 1 mm | > 128 µg/mL | > 128 µg/mL
2 | CC1(C)CC(=O)C2=C(C1)OC(N)=C(C#N)C2c1ccc([N+](=O)[O-])cc1 (stereo unspecified) | > 3 mm | < 1 mm | > 3 mm | > 3 mm | 64 µg/mL (≈ 189 µM) | > 3 mm | > 3 mm | 128 µg/mL (≈ 377 µM) | 64 µg/mL (≈ 189 µM)
3 | CC1(C)CC(=O)C2=C(C1)OC(N)=C(C#N)C2c1ccc(Cl)cc1 (stereo unspecified) | > 3 mm | > 2 mm | > 3 mm | > 3 mm | 128 µg/mL (≈ 389 µM) | > 2 mm | > 2 mm | 128 µg/mL (≈ 389 µM) | 128 µg/mL (≈ 389 µM)
4 | CC1(C)S[C@@H]2[C@H](NC(=O)[C@H](N)c3ccccc3)C(=O)N2[C@H]1C(=O)O [AMPICILLIN] | > 5 mm | 0 mm | > 5 mm | 0 mm | – | > 5 mm | > 5 mm | > 256 µg/mL | 16 µg/mL (≈ 45.8 µM)
5 | CCOC(=O)C1=C(C)OC(N)=C(C#N)C1c1cccc(O)c1 (stereo unspecified) | < 1 mm | < 1 mm | < 1 mm | > 3 mm | > 128 µg/mL | < 1 mm | < 1 mm | 128 µg/mL (≈ 426 µM) | > 128 µg/mL
6 | CCOC(=O)C1=C(C)OC(N)=C(C#N)C1c1cccc([N+](=O)[O-])c1 (stereo unspecified) | < 1 mm | < 1 mm | < 1 mm | < 1 mm | > 128 µg/mL | < 1 mm | < 1 mm | > 128 µg/mL | > 128 µg/mL
7 | CCOC(=O)C1=C(C)OC(N)=C(C#N)C1c1ccc([N+](=O)[O-])cc1 (stereo unspecified) | < 1 mm | < 1 mm | < 1 mm | < 1 mm | > 128 µg/mL | < 1 mm | < 1 mm | > 128 µg/mL | > 128 µg/mL
8 | CCOC(=O)C1=C(C)OC(N)=C(C#N)C1c1ccc(Cl)cc1 (stereo unspecified) | < 1 mm | < 1 mm | < 1 mm | < 1 mm | > 128 µg/mL | < 1 mm | < 1 mm | > 128 µg/mL | > 128 µg/mL
